Key:
Settings in all cases: in vivo, 1 h; call rule not given here
Heart = assay: Drug uptake in heart of MHC-PPARalpha overexpressing transgenic mouse at 170 uCi, iv after 60 mins by microPET imaging analysis; type: ADME, organism-based
Summary of the method: (§1)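 Dynamic microPET scan over 0–60 min after intravenous injection of the 11C-labelled tracer. Transgenic mice had cardiac-ventricle PPAR-α protein about 15-fold above wild-type littermates. Data were analysed as standard uptake values (SUV).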

Liver [1] = assay: Drug uptake in wild type mouse liver at 170 uCi, iv after 60 mins by post-PET gamma counting analysis; type: ADME, organism-based
Summary of the method: (§2)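 Biodistribution done after PET: tissues were collected after the 0–60 min dynamic scan following intravenous injection of the 11C-labelled tracer. Transgenic mice with about 15-fold ventricular PPAR-α overexpression were used alongside wild-type littermate controls. Uptake was expressed as %ID/g.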

Lung [2] = assay: Drug uptake in wild type mouse lungs at 170 uCi, iv after 60 mins by post-PET gamma counting analysis; type: ADME, organism-based; summary of the method: as §2
Kidney [3] = assay: Drug uptake in wild type mouse kidney at 170 uCi, iv after 60 mins by post-PET gamma counting analysis; type: ADME, organism-based; summary of the method: as §2
[4] = Drug uptake in cardiac tissue of MHC-PPARalpha overexpressing transgenic mouse at 170 uCi, iv after 60 mins by post-PET gamma counting analysis; type: ADME, organism-based, Heart; summary of the method: as §2
Muscle tissue [5] = assay: Drug uptake in muscle of MHC-PPARalpha overexpressing transgenic mouse at 170 uCi, iv after 60 mins by post-PET gamma counting analysis; type: ADME, organism-based; summary of the method: as §2
Liver [6] = assay: Drug uptake in liver of MHC-PPARalpha overexpressing transgenic mouse at 170 uCi, iv after 60 mins by post-PET gamma counting analysis; type: ADME, organism-based; summary of the method: as §2
Mus musculus = assay: Drug uptake in MHC-PPARalpha overexpressing transgenic mouse at 170 uCi, iv after 60 mins by microPET imaging analysis relative to wild type control; type: ADME, organism-based
Summary of the method: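 Transgenic mice overexpressing PPAR-α in heart (ventricular PPAR-α protein about 15-fold above wild-type) and wild-type littermate controls. Dynamic microPET imaging over 0–60 min after intravenous injection of the carbon-11-labelled radiotracer. Radiochemical purity >98%. Cardiac accumulation was quantified as standard uptake values (SUV) and compared with wild-type animals.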

Lung [7] = assay: Drug uptake in lungs of MHC-PPARalpha overexpressing transgenic mouse at 170 uCi, iv after 60 mins by post-PET gamma counting analysis; type: ADME, organism-based; summary of the method: as §2
Muscle tissue [8] = assay: Drug uptake in wild type mouse muscle at 170 uCi, iv after 60 mins by post-PET gamma counting analysis; type: ADME, organism-based; summary of the method: as §2
Blood [9] = assay: Drug uptake in blood of MHC-PPARalpha overexpressing transgenic mouse at 170 uCi, iv after 60 mins by post-PET gamma counting analysis; type: ADME, organism-based; summary of the method: as §2
Liver [10] = assay: Drug uptake in liver of MHC-PPARalpha overexpressing transgenic mouse at 170 uCi, iv after 60 mins by microPET imaging analysis; type: ADME, organism-based; summary of the method: as §1
Kidney [11] = assay: Drug uptake in kidney of MHC-PPARalpha overexpressing transgenic mouse at 170 uCi, iv after 60 mins by post-PET gamma counting analysis; type: ADME, organism-based; summary of the method: as §2
[12] = Drug uptake in wild type mouse cardiac tissue at 170 uCi, iv after 60 mins by post-PET gamma counting analysis; type: ADME, organism-based, Heart; summary of the method: as §2
Spleen [13] = assay: Drug uptake in spleen of MHC-PPARalpha overexpressing transgenic mouse at 170 uCi, iv after 60 mins by post-PET gamma counting analysis; type: ADME, organism-based; summary of the method: as §2
Spleen [14] = assay: Drug uptake in wild type mouse spleen at 170 uCi, iv after 60 mins by post-PET gamma counting analysis; type: ADME, organism-based; summary of the method: as §2
Blood [15] = assay: Drug uptake in wild type mouse blood at 170 uCi, iv after 60 mins by post-PET gamma counting analysis; type: ADME, organism-based; summary of the method: as §2

CC(C)(Sc1ccc(CCN(CCCCC2CCCCC2)C(=O)Nc2ccc(O[11CH3])cc2)cc1)C(=O)O
Drug uptake (Heart): Active | Drug uptake (Liver [1]): 60.69 % ID/g | Drug uptake (Lung [2]): 2.11 % ID/g | Drug uptake (Kidney [3]): 2.01 % ID/g | Drug uptake [4]: 1.09 % ID/g | Drug uptake (Muscle tissue [5]): 0.36 % ID/g | Drug uptake (Liver [6]): 55.3 % ID/g | fold change (FC) (Mus musculus): 2 | Drug uptake (Lung [7]): 2.65 % ID/g | Drug uptake (Muscle tissue [8]): 0.35 % ID/g | Drug uptake (Blood [9]): 0.42 % ID/g | Drug uptake (Liver [10]): Active | Drug uptake (Kidney [11]): 2.58 % ID/g | Drug uptake [12]: 0.479 % ID/g | Drug uptake (Spleen [13]): 1.33 % ID/g | Drug uptake (Spleen [14]): 1.55 % ID/g | Drug uptake (Blood [15]): 0.42 % ID/g
